ChEMBL document CHEMBL5505965 (Eur J Med Chem, 2024)
pIC50: −log10 of the molar value. In brackets after ≈: the same amount, converted by molar mass.

Tests used:
[1] = Inhibition of NDM1 (unknown origin)
Escherichia coli [2] = experiment: Synergistic anti-bacterial activity Escherichia coli E.cloni MP30-57 expressing blaVIM- gene assessed as decrease in meropenem MIC at 500 uM; assay type: functional
Escherichia coli [3] = experiment: Synergistic anti-bacterial activity Escherichia coli E.cloni MP30-58 expressing blaIMP- gene assessed as decrease in meropenem MIC at 500 uM; assay type: functional
Escherichia coli [4] = experiment: Synergistic anti-bacterial activity Escherichia coli E.cloni MP30-63 expressing blaNDM- gene assessed as decrease in meropenem MIC at 500 uM; assay type: functional
Escherichia coli [5] = experiment: Synergistic anti-bacterial activity Escherichia coli E.cloni MP30-63 expressing blaNDM- gene assessed as fold reduction in meropenem MIC at 500 uM; assay type: functional
Escherichia coli [6] = experiment: Synergistic anti-bacterial activity Escherichia coli E.cloni MP30-57 expressing blaVIM- gene assessed as fold reduction in meropenem MIC at 500 uM; assay type: functional
Escherichia coli [7] = experiment: Synergistic anti-bacterial activity Escherichia coli E.cloni MP30-58 expressing blaIMP- gene assessed as fold reduction in meropenem MIC at 500 uM; assay type: functional
Escherichia coli [8] = experiment: Anti-bacterial activity against Escherichia coli E.cloni MP30-57 expressing blaVIM- gene assessed as decrease in bacterial growth; assay type: functional
Summary of the method: (§1)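 Test compound held at a fixed 500 μM in E. coli producing the B1 metallo-β-lactamase (NDM-1, VIM-2 or IMP-26). Growth was checked with the compound alone and in combination with meropenem. Read-out was the meropenem MIC (mg/L) and its fold reduction.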

Escherichia coli [9] = experiment: Anti-bacterial activity against Escherichia coli E.cloni MP21-05 assessed as decrease in bacterial growth; assay type: functional
Escherichia coli [10] = experiment: Anti-bacterial activity against Escherichia coli E.cloni MP30-63 expressing blaNDM- gene assessed as decrease in bacterial growth; assay type: functional; summary of the method: as §1
Escherichia coli [11] = experiment: Anti-bacterial activity against Escherichia coli E.cloni MP30-58expressing blaIMP- gene assessed as decrease in bacterial growth; assay type: functional; summary of the method: as §1

Row | SMILES | pIC50 [1] | further results
1 | O=C(NCc1ccccc1)[C@H](CS)C(F)(F)F | 5.00 | –
2 | O=C(CC(S)C(F)(F)F)NCc1ccc(C(=O)O)cc1 (configuration not stated) | < 3.52 | –
3 | O=C(CC(S)C(F)(F)F)Nc1ccc(C(=O)O)cc1 (configuration not stated) | 5.25 | –
4 | O=C(O)C1CCN(C(=O)CC(S)C(F)(F)F)CC1 (configuration not stated) | < 3.52 | –
5 | O=C(CC(S)C(F)(F)F)Nc1ccccc1 (configuration not stated) | 4.66 | –
6 | C[C@@H](O)[C@H]1C(=O)N2C(C(=O)O)=C(S[C@@H]3CN[C@H](C(=O)N(C)C)C3)[C@H](C)[C@H]12 [MEROPENEM] | – | MIC (Escherichia coli [8]): 0.5 µg/mL (≈ 1.3 µM); MIC (Escherichia coli [9]): 0.03 µg/mL (≈ 0.0782 µM); MIC (Escherichia coli [10]): 32 µg/mL (≈ 83.4 µM); MIC (Escherichia coli [11]): 2 µg/mL (≈ 5.22 µM)
7 | O=C(NCc1ccccc1)C(CS)C(F)(F)F (racemic) | 4.70 | –
8 | O=C(NCc1ccccc1)[C@@H](CS)C(F)(F)F | 4.12 | –
9 | O=C(O)c1ccc(CNC(=O)C(CS)C(F)(F)F)cc1 (configuration not stated) | 4.19 | –
10 | O=C(CC(S)C(F)(F)F)NCc1ccccc1 (configuration not stated) | < 3.52 | –
11 | O=C(Nc1ccccc1)C(CS)C(F)(F)F (configuration not stated) | 5.47 | –

Second part, led by results:

Row | pIC50 [1] | SMILES | further results
12 | 4.19 | C[C@@H](CS)C(=O)N1CCC[C@@H]1C(=O)O | –
13 | < 3.52 | O=C(O)[C@H]1CCCN1C(=O)CC(S)C(F)(F)F (some centres not stated) | –
14 | 6.52 | O=C(O)[C@H]1CCCN1C(=O)[C@@H](CS)C(F)(F)F | MIC (Escherichia coli [2]): 0.25 µg/mL; MIC (Escherichia coli [3]): 4 µg/mL; MIC (Escherichia coli [4]): 4 µg/mL
15 | 5.66 | O=C(O)C1CCN(C(=O)C(CS)C(F)(F)F)CC1 (configuration not stated) | MIC (Escherichia coli [2]): 0.125 µg/mL; MIC (Escherichia coli [3]): 2 µg/mL; MIC (Escherichia coli [4]): 1 µg/mL; fold change (FC) (Escherichia coli [5]): 32
16 | 5.49 | O=C(O)[C@H]1CCCCN1C(=O)C(CS)C(F)(F)F (some centres not stated) | MIC (Escherichia coli [2]): 0.125 µg/mL; MIC (Escherichia coli [3]): 0.5 µg/mL; MIC (Escherichia coli [4]): 0.5 µg/mL; fold change (FC) (Escherichia coli [5]): 32
17 | 5.21 | O=C(O)[C@@H]1CCCN1C(=O)[C@@H](CS)C(F)(F)F | fold change (FC) (Escherichia coli [6]): 8; MIC (Escherichia coli [2]): 0.06 µg/mL; MIC (Escherichia coli [3]): 0.25 µg/mL; MIC (Escherichia coli [4]): 4 µg/mL; fold change (FC) (Escherichia coli [7]): 8
18 | < 3.30 | C[C@@H](CS)C(=O)N1CCC[C@H]1C(=O)O | –
19 | 4.43 | O=C(O)[C@@H]1CCCN1C(=O)C(CS)C(F)(F)F (some centres not stated) | –
20 | 4.22 | O=C(O)[C@@H]1CCCN1C(=O)[C@H](CS)C(F)(F)F | –
21 | 3.84 | O=C(O)[C@H]1CCCCN1C(=O)CC(S)C(F)(F)F (some centres not stated) | –
22 | 5.35 | O=C(O)[C@H]1CCCN1C(=O)[C@H](CS)C(F)(F)F | –
23 | < 3.52 | O=C(O)[C@@H]1CCCN1C(=O)CC(S)C(F)(F)F (some centres not stated) | –
